Molecules are shown by their SMILES.

Data on ten molecules can be found in ChEMBL document CHEMBL1123624, “Prodrugs of L-cysteine as protective agents against acetaminophen-induced hepatotoxicity. 2-(Polyhydroxyalkyl)- and 2-(polyacetoxyalkyl)thiazolidine-4(R)-carboxylic acids” (1987).

For test [1], the species on record is Mus musculus. The test can be described thus: Number of mice with necrosis was measured for compound along with acetaminophen showing necrosis rating of 4+ was reported. It is filed as functional.
The species named for test [2] is Mus musculus. Put plainly: Percentage survival of mice after 48 hr. It is filed as functional. Also noted: concentration or dose not given beside the values. In short, it runs like this:
(§1)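 Male Swiss-Webster mice (19–31 g) were fasted overnight with water available. They received acetaminophen 750 mg/kg (4.97 mmol/kg) ip and then, 30 min later, prodrug 2.45 mmol/kg ip. The prodrug was given in sterile water, sterile 0.1 N NaHCO3, or as a slurry in 2% CMC. Food was then restored, and animals were checked at 12, 24 and 48 h. Survivors were counted at 48 h.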

Test [3] is filed under the species Mus musculus. Put plainly: Number of mice with necrosis was measured for compound along with acetaminophen showing necrosis rating of 0 was reported. It counts as functional.
The species entered for test [4] is Mus musculus. Put plainly: Number of mice with necrosis was measured for compound along with acetaminophen showing necrosis rating of 1+ was reported. It counts as functional.
The species entered for test [5] is Mus musculus. The test can be described thus: No of mice protected out of 10 against acetaminophen-induced Hepatotoxicity after 48 h. It counts as functional. In short, it runs like this: as §1
Test [6] is filed under the species Rattus norvegicus. The test can be described thus: In vitro increased GSH content of rat hepatocytes when incubated with compound after 4 hr at 1.0 mM concentration. It is filed as functional, Hepatocyte. In short, it runs like this: (§2)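 Primary rat hepatocyte cultures exposed to prodrug for 4 h; medium aspirated, cells rinsed with cold PBS, deproteinized with 5% sulfosalicylic acid. Total GSH (GSH + GSSG) measured by modified DTNB–glutathione reductase recycling, from cycling rate (ΔOD 412 nm/min); expressed as nmol/10^6 cells ± SE and relative to untreated controls.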

The species entered for test [7] is Rattus norvegicus. The test can be described thus: Inhibitory effect on GSH elevation elicited by compound in rat hepatocytes in the presence of buthionine sulfoximine (BSO) (0.2 mM). It counts as functional, Hepatocyte. In outline: (§3)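 Primary rat hepatocytes pre-exposed to buthionine sulfoximine (0.20 mM) before 4 h incubation with prodrug (1.0 mM). Total GSH (GSH + GSSG) after PBS rinse and 5% sulfosalicylic acid deproteinization, by modified DTNB–glutathione reductase recycling (ΔOD 412 nm/min). Reported as nmol/10^6 cells ± SE and relative to untreated controls.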

The species named for test [8] is Rattus norvegicus. Put plainly: GSH level related to controls in the presence of buthionine sulfoximine (BSO) (0.2 mM). It counts as functional. In short, it runs like this:
as §3

For test [9], the species on record is Mus musculus. Put plainly: Number of mice with necrosis was measured for compound along with acetaminophen showing necrosis rating of 3+ was reported. It counts as functional.
The species entered for test [10] is Rattus norvegicus. The test can be described thus: GSH level related to controls. It counts as functional. In short, it runs like this: as §2
Test [11] is filed under the species Mus musculus. The test can be described thus: Number of mice with necrosis was measured for compound along with acetaminophen showing necrosis rating of 2+ was reported. It is filed as functional.
Test [12] is filed under the species Mus musculus. Put plainly: No of mice protected out of 12 against acetaminophen-induced Hepatotoxicity after 48 h. It counts as functional. In outline: as §1
The species entered for test [13] is Mus musculus. The test can be described thus: Number of mice with necrosis was measured for compound along with acetaminophen and number of animals showing necrosis rating of 2+ was reported. It counts as functional.
For test [14], the species on record is Mus musculus. The test can be described thus: Number of mice with necrosis was measured for compound along with acetaminophen and number of animals showing necrosis rating of 0 was reported. It is filed as functional.
The species entered for test [15] is Mus musculus. The test can be described thus: Number of mice with necrosis was measured for compound along with acetaminophen and number of animals showing necrosis rating of 1+ was reported. It is filed as functional.
For test [16], the species on record is Mus musculus. Put plainly: Number of mice with necrosis was measured for compound along with acetaminophen and number of animals showing necrosis rating of 4+ was reported. It counts as functional.
The species named for test [17] is Rattus norvegicus. The test can be described thus: In vitro increased GSH content of rat hepatocytes when incubated with compound after 4 hr at 2.5 mM concentration. It counts as functional, Hepatocyte. In outline:
as §2

The species named for test [18] is Mus musculus. The test can be described thus: Number of mice with necrosis was measured for compound along with acetaminophen and number of animals showing necrosis rating of 3+ was reported. It is filed as functional.
Test [19] is filed under the species Mus musculus. Put plainly: Protection of mice against acetaminophen-induced Hepatotoxicity. It counts as functional. In outline:
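Fasted male Swiss-Webster mice (19–31 g) were given acetaminophen 750 mg/kg ip, then prodrug 2.45 mmol/kg ip 30 min later. Outcomes were 48-h survival plus histology. Central-lobe liver sections came from animals found dead at 12/24/48 h or killed at 48 h. Sections were formalin-fixed and H&E-stained. Necrosis was rated blind using Mitchell's scale.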

As for `O=C(O)[C@@H]1CSC(C(O)CO)N1` (some centres undefined), the No. of animals in the test filed under Mus musculus [1] amounted to 7; in the test listed under Mus musculus [3], 0; in the test listed under Mus musculus [4], 0; in the test listed under Mus musculus [9], 2; in the test filed under Mus musculus [11], 1. The molecule further came in with a Survival in the test filed under Mus musculus [2] of 30%. For the same molecule, in the test listed under Mus musculus [5], the No. of survivors came out at 3. Also, the “[GSH]” value was 46.1 nmol/10^6 cells in the test listed under Rattus norvegicus [6] and 18.3 nmol/10^6 cells in the test filed under Rattus norvegicus [7]. Moreover, the GSH level in the test filed under Rattus norvegicus [8] was 0.5; in the test listed under Rattus norvegicus [10], 1.3.
In the case of `O=C(O)[C@@H]1CSC(C(O)C(O)C(O)CO)N1` (stereo in doubt; 1b), the values for the No. of animals in the test listed under Mus musculus [1], in the test listed under Mus musculus [4] and in the test listed under Mus musculus [11] were 7, 1 and 2, respectively. Further, the Survival in the test listed under Mus musculus [2] stood at 40%. Besides, the No. of survivors in the test listed under Mus musculus [5] was determined as 4. Moreover, the entries for the “[GSH]” value in the test filed under Rattus norvegicus [6] and in the test listed under Rattus norvegicus [7] were 42.9 nmol/10^6 cells and 19.5 nmol/10^6 cells, respectively. For the same molecule, in the test listed under Rattus norvegicus [10], the GSH level is on record as 1.2.
On to `O=C(O)[C@@H]1CSC(C(O)C(O)C(O)CO)N1` (stereo in doubt; 1c), for which the No. of animals in the test filed under Mus musculus [1] stood at 9; in the test filed under Mus musculus [3] it was 0; in the test filed under Mus musculus [4], 0; in the test filed under Mus musculus [9] it was 1; in the test filed under Mus musculus [11] it was 0. The same molecule came in with a Survival in the test filed under Mus musculus [2] of 30%. The No. of survivors in the test filed under Mus musculus [5] was 3. Also, the entries for the “[GSH]” value in the test listed under Rattus norvegicus [6] and in the test filed under Rattus norvegicus [7] were 45.9 nmol/10^6 cells and 22.4 nmol/10^6 cells, respectively. In addition, the GSH level in the test filed under Rattus norvegicus [8] is on record as 0.6; in the test filed under Rattus norvegicus [10] it was 1.3.
Take `O=C(O)[C@@H]1CSC(C(O)C(O)C(O)CO)N1` (stereo in doubt; 1d): the No. of animals in the test filed under Mus musculus [1] is listed as 0; in the test filed under Mus musculus [3] it was 4; in the test listed under Mus musculus [4], 2; in the test filed under Mus musculus [9] it was 0; in the test listed under Mus musculus [11], 6. In the test listed under Mus musculus [2], the Survival is 100%. For the same molecule, the No. of survivors in the test filed under Mus musculus [12] amounted to 12. The “[GSH]” value is recorded as 61.2 nmol/10^6 cells in the test filed under Rattus norvegicus [6] and 16.2 nmol/10^6 cells in the test filed under Rattus norvegicus [7]. Further, the GSH level in the test listed under Rattus norvegicus [8] turned out to be 0.5; in the test filed under Rattus norvegicus [10] it was 1.7.
As to `O=C(O)[C@@H]1CSC(C(O)C(O)C(O)CO)N1` (stereo in doubt; 1e), the No. of animals worked out at 5 in the test filed under Mus musculus [1] and 3 in the test filed under Mus musculus [3]. For the same molecule, the Survival in the test listed under Mus musculus [2] is reported as 60%. The No. of survivors in the test listed under Mus musculus [5] is 6. For the same molecule, the “[GSH]” value turned out to be 58.3 nmol/10^6 cells in the test listed under Rattus norvegicus [6] and 22.6 nmol/10^6 cells in the test listed under Rattus norvegicus [7]. Besides, the GSH level in the test listed under Rattus norvegicus [8] was 0.8; in the test listed under Rattus norvegicus [10] it was 1.6.
`O=C(O)[C@@H]1CSC(C(O)C(O)C(O)C(O)CO)N1` (stereo in doubt; 1f): the No. of animals in the test filed under Mus musculus [1] is reported as 4; in the test filed under Mus musculus [3] it was 1; in the test listed under Mus musculus [4] it was 3; in the test filed under Mus musculus [9] it was 0; in the test listed under Mus musculus [11] it was 2. In the test listed under Mus musculus [2], this molecule gave a Survival of 60%. For the same molecule, the No. of survivors in the test filed under Mus musculus [5] turned out to be 6. For the same molecule, the entries for the “[GSH]” value in the test listed under Rattus norvegicus [6] and in the test filed under Rattus norvegicus [7] were 58 nmol/10^6 cells and 23.2 nmol/10^6 cells, respectively. The GSH level turned out to be 0.7 in the test filed under Rattus norvegicus [8] and 1.6 in the test filed under Rattus norvegicus [10].
For `O=C(O)[C@@H]1CSC(C(O)C(O)C(O)C(O)CO)N1` (stereo in doubt; 1g), the No. of animals in the test listed under Mus musculus [1] amounted to 7; in the test listed under Mus musculus [3], 0; in the test listed under Mus musculus [4] it was 2; in the test filed under Mus musculus [9] it was 1; in the test listed under Mus musculus [11], 0. In the test listed under Mus musculus [2], this molecule registered a Survival of 30%. In the test listed under Mus musculus [5], this molecule displayed a No. of survivors of 3. For the same molecule, the “[GSH]” value in the test listed under Rattus norvegicus [6] is 75.2 nmol/10^6 cells; in the test filed under Rattus norvegicus [7], 25.4 nmol/10^6 cells. The same molecule gave a GSH level in the test filed under Rattus norvegicus [10] of 2.1.
As for `O=C(O)[C@@H]1CSC(C(O)C(O)C(O)C(O)CO)N1` (stereo in doubt; 1h), the No. of animals in the test listed under Mus musculus [1] is 6; in the test listed under Mus musculus [3] it was 3; in the test listed under Mus musculus [4], 0; in the test filed under Mus musculus [11], 1. The same molecule had a Survival in the test listed under Mus musculus [2] of 40%. The No. of survivors in the test filed under Mus musculus [5] is given as 4. In addition, the “[GSH]” value stood at 57.8 nmol/10^6 cells in the test filed under Rattus norvegicus [6] and 18.9 nmol/10^6 cells in the test listed under Rattus norvegicus [7]. Besides, the GSH level in the test listed under Rattus norvegicus [8] is 0.5.
In the case of `CC(=O)Nc1ccc(O)cc1` [ACETAMINOPHEN], the No. of animals amounted to 11 in the test filed under Mus musculus [1]; 0 in the test filed under Mus musculus [3]; 0 in the test listed under Mus musculus [4]; 0 in the test filed under Mus musculus [9]; 1 in the test listed under Mus musculus [11]. The same molecule gave a Survival in the test filed under Mus musculus [2] of 17%. The No. of survivors in the test filed under Mus musculus [12] came to 2.
For the molecule `CC(=O)N[C@@H](CS)C(=O)O` [ACETYLCYSTEINE], the figures for the Survival in the test filed under Mus musculus [2] and in the test listed under Mus musculus [19] were 94% and 17%, respectively. The No. of animals in the test listed under Mus musculus [13] was determined as 0; in the test listed under Mus musculus [14] it was 13; in the test filed under Mus musculus [15] it was 3; in the test listed under Mus musculus [16] it was 1; in the test listed under Mus musculus [18], 1. Besides, in the test filed under Rattus norvegicus [17], the “[GSH]” value was 45.8 nM (10e6*cells)-1.
